Data from publication PMC2865690 (ChemMedChem, 2009).

Assays:
mGluR5 [1] = test: mGluR5 potentiation; format: cell-based; settings: read-out: Potentiator EC50; at an EC20 concentration of glutamate; average of at least three determinations
In short: (§1)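 Calcium fluorescence recorded continuously on mGluR5. Test compound added alone at t = 4 s, then an EC20 concentration of glutamate added 140 s later. Agonism is read from the response to compound alone; potentiation from the response to EC20 glutamate. Full concentration-response curves, up to 30 μM, give EC50s.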

mGluR5 [2] = test: mGluR5 allosteric agonist activity, compound alone without glutamate; format: cell-based
In short: as §1

mGluR5 [3] = test: Fold-shift assay of the glutamate concentration-response curve; format: cell-based; settings: 1 μM compound; leftward shift
[4] = cited from earlier work

| Compound | EC50 (mGluR5 [1]) [nM] | Allosteric agonist % Glu Max (mGluR5 [2]) [%] | EC50 (mGluR5 [2]; read-out: Allosteric agonist EC50, absence of an EC20 of glutamate) [nM] | Fold shift of the glutamate CRC (mGluR5 [3]) [fold] | Solubility in most vehicles [4] |
| --- | --- | --- | --- | --- | --- |
| O=C(c1ccc(F)cc1)N1CCCC(c2nc(-c3ccc(F)cc3)no2)C1 (stereo not drawn) [16a] | 1680 ± 3620 | – | – | – | – |
| O=C(c1ccc(F)cc1)N1CCC[C@H](c2nc(-c3ccc(F)cc3)no2)C1 [ADX-47273] | 168 ± 28 | 65 | 9500 | 9 | – |
| N#Cc1cccc(C(=O)Nc2cc(-c3ccccc3)nn2-c2ccccc2)c1 [CDPPB] | – | – | – | – | poor solubility |
